A short description of experiment [1]: inhibitors of TNFa-induced NFkB p65 translocation, primary screen, imaging, HUVEC, MLSMR starter and 10KST1 sets (AID 438;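 active = inhibition above 20% together with a positive visual image hit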;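 also: compound added about 3h40 before a 20 min TNFalpha stimulation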;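 as to inhibition: signal is the nuclear over cytoplasmic p65 intensity ratio per well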). Particulars: HUVEC TNFa-induced p65 nuclear translocation; cell count: measured here: nuclei count (cytotoxicity indicator), at 2.08 µM; inhibition: at 2 µM, stronger effect = higher value, 0% TNFa-plus-vehicle, 100% no-TNFa wells.
The nature of experiment [2]: inhibitors of mutant huntingtin aggregation, primary screen, imaging, exon1htt(103Q)mCFP cells, high-content imaging (AID 483;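 active = visual image review flags a hit and inhibition of aggregation exceeds 20%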;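 also: compound exposure lasted 3 days before fixation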;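 as to nuclei count: percent of the per-plate median nuclei count of sample wells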). As to conditions: exon1htt(103Q)mCFP cell line, aggregate imaging, at 2 µM; inhibition of aggregation: stronger effect = higher value; nuclei count: measured here: cell count, toxicity.
Experiment [3] can be described thus: inhibitors of E-selectin induction by TNFa, primary screen, imaging, HUVEC, immunofluorescence, MLSMR starter and 10KST1 sets (AID 487;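 active = visually confirmed hit in the image check and inhibition above 20%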;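 as to inhibition: signal is fraction of cell area covered by stained E-selectin grains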;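 as to nuclei count: 100% = median nuclei count of all wells on the same plate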). Particulars: HUVEC TNFalpha-induced E-selectin immunofluorescence imaging, at 2 µM; inhibition: stronger effect = higher value; nuclei count: measured here: cell number, toxicity.
Experiment [4] addresses Voltage-gated potassium channel subunit beta-2 (Rattus norvegicus) (UniProt P62483). The experiment is described as follows: KvBeta enzyme negative modulators, primary screen, biochemical, NADPH fluorescence (AID 622;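 active = fluorescence slope higher than the sample average by over 3 SD, cut at about -0.22 in these data, passing the limit was not always enough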;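 also: slope of raw intensity against log time taken from 70 to 1610 s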). As to conditions: recombinant KvBeta, 4-cyanobenzaldehyde reduction, at 10 µM, stronger effect = higher value.
For experiment [5] the target is unchanged. Description: KvBeta positive modulators, primary screen, biochemical, NADPH fluorescence (AID 623;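 active = NADPH fluorescence slope more negative than the mean of all samples by about 3 SD, 99.7% confidence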;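 also: fluorescence intensity change per second fitted from 20 to 320 s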). As to conditions: Recombinant KvBeta, NADPH fluorescence decrease slope, 10 min; at 10 µM; stronger effect = lower value.
Experiment [6] deals with Muscarinic acetylcholine receptor M4 (Homo sapiens) (UniProt P08173). Description: compounds altering M4/GIRK thallium flux, either direction, primary screen, M4 allosteric agonist project, cell-based, HEK293 M4/GIRK, BTC-AM (AID 625;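 active = fluorescence slope after compound addition differing from the mean of all tested samples at 99.7% confidence, mostly higher but some lower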;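 also: thallium influx through GIRK channels coupled to M4 in HEK293 cells with BTC-AM dye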). As to conditions: at 10 µM, actives lie on both sides. In a few lines:
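Material: HEK293 cells with M4 receptor and GIRK channels; Times: cells overnight at 37 °C, BTC-AM loading 1 h, reads 2 min total; Technique: kinetic BTC-AM fluorescence sampled at 1 Hz, 10 s pre-addition baseline; Read-out basis: slope over 15–24 s of trace normalized to starting intensity; Controls: carbachol positive, DMSO negative.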

The nature of experiment [7]: inhibitors of Sendai virus-induced IRF3 signaling, primary screen, TLR/RLR signaling modifier project, cell-based, Sendai virus stimulus, luciferase, 10K MLSCN set (AID 602276).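 Also: firefly luciferase from ISG56 promoter only with Renilla not read in this screen; 0% = Sendai virus plus DMSO and 100% = medium plus DMSO without virus.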 As to conditions: HEK293 RL24 IRF3 luciferase reporter, at 10 µM, stronger effect = higher value.
Experiment [8] can be described thus: inhibitors of poly I:C-induced TLR3 signaling, primary screen, cell-based, poly I:C stimulus, luciferase, 10K MLSCN set (AID 602277;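 active = inhibition of the reporter signal at or above 50%; inactive = inhibition below 50%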). Particulars: HEK293-TLR3 RL24 IRF3 luciferase reporter, at 10 µM, stronger effect = higher value. On the technique in general: A reporter such as luciferase makes a cellular process visible.

The source made the active and inactive calls.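 The calls were made as follows, unless noted: active = inhibition at or above 50% at 10 µM; inactive = inhibition below 50%.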

Sequence of Voltage-gated potassium channel subunit beta-2 (Rattus norvegicus) (P62483 whole entry, looked up): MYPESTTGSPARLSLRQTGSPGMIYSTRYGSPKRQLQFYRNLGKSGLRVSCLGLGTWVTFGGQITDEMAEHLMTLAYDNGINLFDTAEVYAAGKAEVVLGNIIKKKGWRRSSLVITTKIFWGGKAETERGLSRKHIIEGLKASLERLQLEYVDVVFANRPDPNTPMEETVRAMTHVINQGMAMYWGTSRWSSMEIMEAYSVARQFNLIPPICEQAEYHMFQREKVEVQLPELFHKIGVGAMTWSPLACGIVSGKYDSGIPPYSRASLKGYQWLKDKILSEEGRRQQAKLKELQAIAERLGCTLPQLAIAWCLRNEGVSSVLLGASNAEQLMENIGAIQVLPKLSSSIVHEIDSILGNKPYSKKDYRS
Sequence of Muscarinic acetylcholine receptor M4 (Homo sapiens) (P08173 whole entry, looked up): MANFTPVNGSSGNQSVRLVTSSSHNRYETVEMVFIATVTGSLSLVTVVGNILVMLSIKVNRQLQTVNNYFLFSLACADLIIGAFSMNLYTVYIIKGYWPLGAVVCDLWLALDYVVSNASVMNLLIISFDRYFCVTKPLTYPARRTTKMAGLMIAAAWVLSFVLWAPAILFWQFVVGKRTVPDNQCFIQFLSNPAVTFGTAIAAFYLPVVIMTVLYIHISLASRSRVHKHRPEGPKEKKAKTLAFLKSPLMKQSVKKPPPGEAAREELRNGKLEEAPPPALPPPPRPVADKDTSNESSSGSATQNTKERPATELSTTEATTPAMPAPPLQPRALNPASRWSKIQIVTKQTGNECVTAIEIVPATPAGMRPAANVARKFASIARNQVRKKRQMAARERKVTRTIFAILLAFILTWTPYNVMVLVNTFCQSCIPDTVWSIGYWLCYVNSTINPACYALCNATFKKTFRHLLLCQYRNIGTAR

The inhibition is the change of the read-out against control, counted positive when it falls. Regarding `O=c1[nH]c2ccccc2nc1NCCN1CCOCC1`, the cell count in experiment [1] was found to be 404. The inhibition is -26.6% (inactive) in experiment [1], -80.4% (inactive) in experiment [3], 8.81% (inactive) in experiment [7] and 1.66% (inactive) in experiment [8]. Also, the inhibition of aggregation in experiment [2] was -31.4% (inactive). Further, the values for the nuclei count in experiment [2] and in experiment [3] were 98.9% and 134%, respectively. The fluorescence slope was -0.553 (inactive) in experiment [4] and 0.00364 (inactive) in experiment [6]. The NADPH fluorescence slope in experiment [5] is -6.2e-05 (inactive).

Take `Cc1nc2ccccn2c1P(=O)(N1CCCCC1)N1CCCCC1`: the cell count in experiment [1] came out at 666. Also, the inhibition in experiment [1] was -11.7% (inactive); in experiment [3], -64.2% (inactive); in experiment [7], 20.1% (inactive); in experiment [8], 20.6% (inactive). In experiment [2], the inhibition of aggregation was -0.1% (inactive). Also, the nuclei count in experiment [2] was 77%; in experiment [3], 108%. For the same compound, the fluorescence slope is -0.526 (inactive) in experiment [4] and 0.00464 (inactive) in experiment [6]. In experiment [5], the NADPH fluorescence slope is -1.7e-06 (inactive).

With `Cc1cc(C)c(C)c(S(=O)(=O)Nc2ccc(O)cc2)c1C`, the cell count in experiment [1] turned out to be 187. Also, the inhibition in experiment [1] was -8.6% (inactive); in experiment [3], -7.7% (inactive); in experiment [7], 10.8% (inactive); in experiment [8], 18.5% (inactive). Also, in experiment [2], the inhibition of aggregation is 37.3% (active). Besides, the nuclei count came to 87.5% in experiment [2] and 74.8% in experiment [3]. For the same compound, the figures for the fluorescence slope in experiment [4] and in experiment [6] were -0.539 (inactive) and 0.00478 (inactive), respectively. For the same compound, the NADPH fluorescence slope in experiment [5] was -1.7e-05 (inactive).

Take `COCCCNS(=O)(=O)c1ccc2c(c1)CCN2C(C)=O`: the cell count in experiment [1] was 416. Further, the inhibition in experiment [1] is 0.3% (inactive); in experiment [3], -31.6% (inactive); in experiment [7] it was 15.1% (inactive); in experiment [8] it was 15% (inactive). Also, the inhibition of aggregation in experiment [2] is -9.3% (inactive). The nuclei count in experiment [2] stood at 125%; in experiment [3], 139%. The fluorescence slope in experiment [4] is -0.578 (inactive); in experiment [6] it was 0.00611 (inactive). The NADPH fluorescence slope in experiment [5] was 1.1e-05 (inactive).

As for `CCCCn1c(CN2CCN(c3cccc(Cl)c3)CC2)nc2c1c(=O)n(C)c(=O)n2C`, the cell count in experiment [1] came to 581. Also, the inhibition is 3.4% (inactive) in experiment [1], -3.3% (inactive) in experiment [3], 14.4% (inactive) in experiment [7] and -1.69% (inactive) in experiment [8]. Further, the inhibition of aggregation in experiment [2] was 10.6% (inactive). For the same compound, the nuclei count in experiment [2] worked out at 100%; in experiment [3], 103%. The fluorescence slope is -0.597 (inactive) in experiment [4] and 0.00321 (inactive) in experiment [6]. In addition, the NADPH fluorescence slope in experiment [5] is -6.6e-05 (inactive).

As to `Cc1noc(NS(=O)(=O)c2ccc(N3C(=O)c4ccccc4C3=O)cc2)c1C`, in experiment [1], the cell count was 754. Moreover, the inhibition in experiment [1] is -11.1% (inactive); in experiment [3], -0.4% (inactive); in experiment [7], 6.19% (inactive); in experiment [8], 25.2% (inactive). Moreover, in experiment [2], the inhibition of aggregation is 6.1% (inactive). In addition, the nuclei count is 104% in experiment [2] and 93.6% in experiment [3]. The fluorescence slope in experiment [4] is -0.533 (inactive); in experiment [6] it was 0.00521 (inactive). In addition, the NADPH fluorescence slope in experiment [5] was -3.7e-05 (inactive).

With `O=C(Nc1cccc(NC(=O)c2cccnc2)c1)c1cccnc1`, in experiment [1], the cell count stood at 515. The inhibition was -3.3% (inactive) in experiment [1], 2.1% (inactive) in experiment [3], 15.2% (inactive) in experiment [7] and 11% (inactive) in experiment [8]. In addition, in experiment [2], the inhibition of aggregation is -15.9% (inactive). Moreover, the nuclei count in experiment [2] is 96.4%; in experiment [3], 103%. For the same compound, the fluorescence slope in experiment [4] is -0.271 (inactive); in experiment [6] it was 0.0055 (inactive). The NADPH fluorescence slope in experiment [5] was -1.6e-05 (inactive).

Take `N#Cc1c(NC(=O)CSc2nnnn2C2CCCC2)sc2c1CCCC2`: in experiment [1], the cell count came out at 527. Moreover, the inhibition was -1.8% (inactive) in experiment [1], 36.6% (inactive) in experiment [3], 11% (inactive) in experiment [7] and 26.3% (inactive) in experiment [8]. Also, the inhibition of aggregation in experiment [2] is -3.6% (inactive). Besides, the results for the nuclei count in experiment [2] and in experiment [3] were 114% and 109%, respectively. In addition, the fluorescence slope is -0.392 (inactive) in experiment [4] and 0.00642 (inactive) in experiment [6]. Moreover, the NADPH fluorescence slope in experiment [5] is 2.8e-05 (inactive).

Regarding `N#Cc1c(/N=C/c2ccco2)sc2c1CCC2`, the cell count in experiment [1] came out at 657. Moreover, the inhibition in experiment [1] was 11.9% (inactive); in experiment [3] it was -12.4% (inactive); in experiment [7], -16.4% (inactive); in experiment [8] it was -42.7% (inactive). The inhibition of aggregation in experiment [2] was 0.6% (inactive). Moreover, the figures for the nuclei count in experiment [2] and in experiment [3] were 105% and 104%, respectively. For the same compound, the fluorescence slope is -0.507 (inactive) in experiment [4] and 0.00356 (inactive) in experiment [6]. Further, the NADPH fluorescence slope in experiment [5] was -0.000202 (inactive).

With `COc1cccc(NC(=O)Cc2nnc(SCC(=O)c3ccccc3)n2C)c1`, the cell count in experiment [1] came out at 454. The inhibition was 9.7% (inactive) in experiment [1], -39.3% (inactive) in experiment [3], 3.81% (inactive) in experiment [7] and 10.1% (inactive) in experiment [8]. The inhibition of aggregation in experiment [2] is -12.5% (inactive). Further, the values for the nuclei count in experiment [2] and in experiment [3] were 88.6% and 91.8%, respectively. For the same compound, the fluorescence slope is -0.5 (inactive) in experiment [4] and 0.0063 (inactive) in experiment [6]. The NADPH fluorescence slope in experiment [5] is 1.7e-05 (inactive).

Take `CCOC(=O)c1[nH]c(C)c(C(=O)N(C)C)c1C`: in experiment [1], the cell count stood at 684. Moreover, the inhibition in experiment [1] is -10.9% (inactive); in experiment [3], -68% (inactive); in experiment [7] it was -36.1% (inactive); in experiment [8] it was 99.3% (active). Also, the inhibition of aggregation in experiment [2] is 14.5% (inactive). In addition, the nuclei count in experiment [2] came out at 111%; in experiment [3], 106%. Further, the fluorescence slope was -0.465 (inactive) in experiment [4] and 0.00674 (inactive) in experiment [6]. The NADPH fluorescence slope in experiment [5] is -1.4e-05 (inactive).

With `O=C(O)COc1ccc(Oc2ccccc2)cc1`, the cell count in experiment [1] was 357. The inhibition in experiment [1] is 0.5% (inactive); in experiment [3] it was -8.6% (inactive); in experiment [7], 3.08% (inactive); in experiment [8], 9.93% (inactive). Besides, in experiment [2], the inhibition of aggregation was 0.7% (inactive). Also, the nuclei count in experiment [2] amounted to 103%; in experiment [3] it was 112%. The fluorescence slope in experiment [4] is -0.567 (inactive); in experiment [6], 0.00744 (inactive). Besides, in experiment [5], the NADPH fluorescence slope is 1.9e-05 (inactive).

For `CCOC(=O)c1c(C)c(C(=O)NCC2CCCO2)c(C)n1C` (centres undefined), the cell count in experiment [1] was 267. Further, the inhibition is -2% (inactive) in experiment [1], -8% (inactive) in experiment [3], 14.1% (inactive) in experiment [7] and 20.9% (inactive) in experiment [8]. Also, in experiment [2], the inhibition of aggregation is -10.1% (inactive). In addition, the figures for the nuclei count in experiment [2] and in experiment [3] were 94.7% and 74.6%, respectively. Besides, the values for the fluorescence slope in experiment [4] and in experiment [6] were -0.461 (inactive) and 0.00685 (inactive), respectively. For the same compound, the NADPH fluorescence slope in experiment [5] was -6e-06 (inactive).

Regarding `O=C(Nc1ccc(S(=O)(=O)NCCc2ccccc2)cc1)c1ccc(Br)o1`, the cell count in experiment [1] turned out to be 546. The inhibition is -1.3% (inactive) in experiment [1], -10.4% (inactive) in experiment [3], -1.94% (inactive) in experiment [7] and -11.8% (inactive) in experiment [8]. The inhibition of aggregation in experiment [2] was -22.6% (inactive). In addition, the values for the nuclei count in experiment [2] and in experiment [3] were 62.9% and 88.5%, respectively. Moreover, the fluorescence slope in experiment [4] was -0.499 (inactive); in experiment [6], 0.00439 (inactive). Moreover, the NADPH fluorescence slope in experiment [5] was -5.2e-06 (inactive).

The record behind these values is PubChem BioAssay.
